pIC50: −log10 of the molar value.

The source of these data is ChEMBL document CHEMBL1124174, “Substituted benzamides. 1. Potential nondopaminergic antagonists of chemotherapy-induced nausea and emesis” (J Med Chem, 1988).

The subject of assay [1] is Mustela putorius furo. Nature of the assay: In vivo antagonism of cisplatin-induced emesis in ferret measured as percentage protection for twice the dose of 1 mg/kg and in 3 ferrets. The format is functional. A digest of the protocol:
(§1)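 Nonfasted castrated male Fitch ferrets (1–1.5 kg) had jugular catheters implanted ≥48 h earlier under anesthesia. Compounds or saline were given iv twice, 5 min before and 90 min after cisplatin (12 mg/kg iv; 12 mg/mL in warm 0.9% saline). Emesis was observed up to 4 h; events within 1 min counted as one episode. Results were given as mean emetic episodes and % protection versus a pooled historical/concurrent control. t test versus saline.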

The next assay deals with D(2) dopamine receptor (Rattus norvegicus, UniProt P61169). Nature of the assay: In vitro antagonistic activity against Dopamine receptor D2 was evaluated for the inhibition of [3H]spiperone binding. A digest of the protocol:
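Rat striatal membranes were prepared by differential centrifugation in 50 mM Tris pH 7.4 at 4 °C. Membrane protein (10 mg) was incubated 15 min at 37 °C with 0.1 nM [3H]spiperone and varying competitor concentrations. Buffer: 50 mM Tris HCl pH 7.5, 0.1% ascorbic acid, pargyline, 120 mM NaCl, 5 mM KCl, 2 mM CaCl2, 1 mM MgCl2. (+)-Butaclamol defined nonspecific binding. Bound ligand was collected by filtration and scintillation counted. IC50 by log-logit regression.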

Assay [2] concerns Mustela putorius furo. Put plainly: In vivo antagonism of cisplatin-induced emesis in ferret measured as percentage protection for twice the dose of 3 mg/kg and in 3 ferrets. The format is functional. A digest of the protocol: as §1
The target in assay [3] is D(2) dopamine receptor (Canis lupus familiaris) (UniProt Q9GJU1). Put plainly: In vivo antagonism activity against dopamine D2 receptor was measured as emesis in dog when administered subcutaneously. The class given is functional, organism-based.
Assay [4] deals with Mustela putorius furo. Put plainly: in vivo antagonism of cisplatin-induced emesis in ferret measured as emetic episodes, twice the dose of 3 mg/kg and in 3 ferrets. The class given is functional. A digest of the protocol:
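Nonfasted castrated male Fitch ferrets (1–1.5 kg) carried jugular vein catheters implanted at least 48 h earlier under general anesthesia. Test compound or saline was given iv twice, 5 min before and 90 min after cisplatin (12 mg/kg iv; 12 mg/mL in warm saline). Emesis was watched for 4 h, with events within 1 min counted as one episode. % protection is relative to a pooled historical-plus-concurrent control, with t test versus saline.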

Assay [5] concerns Mustela putorius furo. Nature of the assay: In vivo antagonism of cisplatin-induced emesis in ferret measured as emetic episodes, twice the dose of mg/kg and in 3 ferrets. The format is functional. A digest of the protocol: as §1
In assay [6] the target is D(2) dopamine receptor (Rattus norvegicus) (UniProt P61169). Nature of the assay: In vivo antagonism activity against D2 receptor was measured as stereotypy in rat when administered subcutaneously. The class given is functional, organism-based. A digest of the protocol: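 Male Long Evans rats (275 g) were dosed sc in dilute aqueous HCl (pH 4.5-5.5) 30 min before apomorphine (1 mg/kg sc).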

The target is the same in assay [7]. Put plainly: In vivo antagonistic activity against dopamine D2 receptor was measured as catalepsy in rat when administered subcutaneously. The format is functional, organism-based. A digest of the protocol:
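Male Long Evans rats (275 g) received graded sc doses in dilute aqueous HCl (pH 4.5-5.5). They were observed 180 min for catalepsy, scored when the animal stayed stationary ≥15 s on a four-cork template.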

Assay [8] deals with Canis familiaris. Put plainly: In vivo antagonism of cisplatin-induced emesis in dog measured as percentage protection for twice the dose of 1 mg/kg in 2 dogs. The class given is functional, Canis lupus familiaris. A digest of the protocol: (§2)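 Nonfasted mature male or female beagles were dosed sc twice, 30 min before and 120 min after cisplatin (3 mg/kg iv; 3 mg/mL in warm 0.9% saline, used immediately). Emesis was observed up to 5 h; events within 2 min counted as one episode. Results were given as mean emetic episodes and % protection versus a dynamic control (historical and concurrent saline means pooled). t test versus saline.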

In assay [9] the test system is Mustela putorius furo. Put plainly: In vivo antagonism of cisplatin-induced emesis in ferret measured as percentage protection for twice the dose of 3 mg/kg and in 2 ferrets. The format is functional. A digest of the protocol: as §1
The test system of assay [10] is Mustela putorius furo. Put plainly: In vivo antagonism of cisplatin-induced emesis in ferret measured as emetic episodes, twice the dose of 3 mg/kg and in 2 ferrets. The format is functional. A digest of the protocol:
as §1

Assay [11] relates to Canis familiaris. Put plainly: In vivo antagonism of cisplatin-induced emesis in dog measured as emetic episodes, twice the dose of 1 mg/kg in 2 dogs. The class given is functional, Canis lupus familiaris. A digest of the protocol: as §2
The test system of assay [12] is Mustela putorius furo. Put plainly: In vivo antagonism of cisplatin-induced emesis in ferret measured as emetic episodes, twice the dose of 3 mg/kg and in 3 ferrets. The class given is functional. A digest of the protocol: as §1
In assay [13] the test system is Canis familiaris. Put plainly: In vivo antagonism of cisplatin-induced emesis in dog measured as percentage protection for twice the dose of 6 mg/kg in 3 dogs. The class given is functional, Canis lupus familiaris. A digest of the protocol: (§3)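 Nonfasted mature male or female beagles received test compound or saline sc twice, 30 min before and 120 min after cisplatin (3 mg/kg iv; 3 mg/mL in warm 0.9% saline, used at once). Emesis observed up to 5 h. Emetic episode = expulsion of stomach content; events within 2 min counted as one. Protection calculated against a dynamic control (historical mean pooled with concurrent saline control).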

Assay [14] concerns Canis familiaris. Nature of the assay: In vivo antagonism of cisplatin-induced emesis in dog measured as emetic episodes, twice the dose of 6 mg/kg in 3 dogs. The format is functional, Canis lupus familiaris. A digest of the protocol: as §3

Chain of D(2) dopamine receptor (Canis lupus familiaris) (Q9GJU1 whole entry): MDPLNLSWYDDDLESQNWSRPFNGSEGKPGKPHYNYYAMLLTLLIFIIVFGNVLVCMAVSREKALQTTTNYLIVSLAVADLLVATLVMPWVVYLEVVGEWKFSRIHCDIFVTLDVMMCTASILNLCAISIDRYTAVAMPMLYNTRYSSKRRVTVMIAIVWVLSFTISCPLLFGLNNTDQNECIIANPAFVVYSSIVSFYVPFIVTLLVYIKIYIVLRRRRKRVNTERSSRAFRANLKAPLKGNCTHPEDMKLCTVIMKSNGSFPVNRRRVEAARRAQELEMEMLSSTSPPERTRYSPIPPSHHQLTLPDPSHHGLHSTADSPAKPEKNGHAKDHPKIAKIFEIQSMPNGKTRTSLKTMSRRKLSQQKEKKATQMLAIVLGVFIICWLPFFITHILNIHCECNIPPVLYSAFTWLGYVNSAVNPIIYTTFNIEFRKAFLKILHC
Chain of D(2) dopamine receptor (Rattus norvegicus) (P61169 whole entry): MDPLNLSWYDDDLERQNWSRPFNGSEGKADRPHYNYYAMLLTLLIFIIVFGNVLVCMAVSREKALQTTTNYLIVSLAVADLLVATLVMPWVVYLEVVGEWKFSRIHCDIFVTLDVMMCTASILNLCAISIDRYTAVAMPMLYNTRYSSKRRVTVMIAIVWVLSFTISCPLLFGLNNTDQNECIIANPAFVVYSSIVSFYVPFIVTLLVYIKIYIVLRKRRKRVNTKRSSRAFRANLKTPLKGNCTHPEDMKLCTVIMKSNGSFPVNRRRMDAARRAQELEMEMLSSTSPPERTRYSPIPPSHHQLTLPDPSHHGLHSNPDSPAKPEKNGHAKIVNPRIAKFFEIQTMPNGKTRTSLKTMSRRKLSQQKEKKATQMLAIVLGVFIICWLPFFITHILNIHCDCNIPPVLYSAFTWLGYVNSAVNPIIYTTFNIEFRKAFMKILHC
Chain of D(2) dopamine receptor (P61169 whole entry): as above

Consider `CCN(CC)CCNC(=O)c1cc(Cl)c(N)cc1OCC(C)OC` (stereo not drawn), for which the Protection with Mustela putorius furo [1] was 57%; with Mustela putorius furo [2] it was 86%. Also, the negative logarithm of the IC50 (pIC50) on D(2) dopamine receptor was less than 6.00. Moreover, the 50% effective dose (ED50) in assay [3] is greater than 3 mg/kg; in [6] it was greater than 40 mg/kg; in assay [7] it was greater than 40 mg/kg. Further, the values for the Emetic episodes in the assay with Mustela putorius furo [4] and in the assay with Mustela putorius furo [5] were 1 and 3, respectively.
For the molecule `CCN(CC)CCNC(=O)c1cc(Cl)c(N)cc1OCOCCOC`, the figures for the Protection with Canis familiaris [8] and in the assay on Mustela putorius furo [9] were 72% and 100%, respectively. For the same molecule, the negative-log IC50 (pIC50) at D(2) dopamine receptor was less than 6.00. Besides, the 50% effective dose (ED50) in assay [3] is greater than 3 mg/kg; in assay [6], greater than 40 mg/kg; in assay [7], greater than 40 mg/kg. In addition, the Emetic episodes in the assay on Mustela putorius furo [10] worked out at 0; in the assay with Canis familiaris [11], 3.5.
Take `O=c1[nH]c2ccccc2n1CCCN1CCC(n2c(=O)[nH]c3cc(Cl)ccc32)CC1` [DOMPERIDONE]: the Emetic episodes was 3.3 with Mustela putorius furo [12] and 9.7 in the assay on Canis familiaris [14]. Further, the Protection in the assay on Mustela putorius furo [2] turned out to be 50%; in the assay on Canis familiaris [13], 30%. Moreover, the 50% effective dose (ED50) was 0.08 mg/kg in [3], greater than 40 mg/kg in assay [6] and greater than 40 mg/kg in assay [7].

What is called pIC50 is the negative decadic logarithm of the IC50, by convention in mol/L. Read a low pIC50 as a large IC50. Usually ED50 stands for the dose at which the effect has come halfway, by size or by number of responders.
